Active and inactive are the calls of the source. No cut-off for these calls is given here.
Columns and labels:
SW-620 [1] = experiment: Cytotoxicity against human SW620 cells assessed as cell viability at 10 uM after 48 to 72 hrs; format: functional, cell-based
Procedure, shortened: (§1)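 Cells seeded at 10^5 per well in RPMI 1640/10% FBS at 37 °C. Subconfluent cells exposed to 0, 0.1, 0.5, 1, 2, 5 or 10 μM for 48 h, or to 10 μM for 24, 48 and 72 h; ethanol vehicle, at most 0.01% v/v final. Cells trypsinized and counted by hemocytometer. Viability as % of control, means ± SD, three experiments in triplicate.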

SW-620 [2] = experiment: Cytotoxicity against human SW620 cells assessed as cell viability at 0.1 to 2 uM after 24 to 72 hrs; format: functional, cell-based; procedure, shortened: as §1
SW-620 [3] = experiment: Increase of p21 expression in human SW620 cells at 0.5 to 10 uM after 24 hrs by immunoblotting; format: functional, cell-based
Procedure, shortened: (§2)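 HCT-116 or SW-620 cells treated with 0–10 μM for 24 h. Lysates probed for p21 by SDS-PAGE immunoblotting with ECL detection; β-actin as loading control.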

HCT-116 [4] = experiment: Cell cycle arrest in human HCT116 cells assessed as accumulation at G0/G1 phase at 10 uM after 48 hrs using propidium iodide staining by flow cytometry (reference value: 56.7 +/- 1.9%); format: functional
HCT-116 [5] = experiment: Induction of apoptosis in human HCT116 cells at 5 uM after 48 hrs using Annexin V-FITC and propidium iodide staining by flow cytometry (reference value: 7.6 +/- 3%); format: functional
Procedure, shortened: (§3)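 Subconfluent cells in RPMI 1640 + 10% FBS treated with 0–10 μM for 48 h. Harvested cells incubated 10 min with FITC-annexin V/PI, then analysed by flow cytometry (488/525 nm for annexin V-FITC, 488/675 nm for PI). Reported as % apoptotic cells, means ± SD of three experiments in triplicate.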

SW-620 [6] = experiment: Cell cycle arrest in human SW620 cells assessed as accumulation at G2/M phase at 0.5 uM after 48 hrs using propidium iodide staining by flow cytometry (reference value: 9.1 +/- 0.3%); format: functional
HCT-116 [7] = experiment: Induction of apoptosis in human HCT116 cells assessed as reduction of Bcl-2 protein expression at 0.1 to 10 uM after 24 hrs by immunoblotting; format: functional, cell-based
Procedure, shortened: (§4)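 HCT-116 or SW-620 cells treated with 0–10 μM for 24 h, lysed, and run on 15% SDS-PAGE immunoblots. Probed for Bcl-2 (1:1000), Bax (1:500), caspase-9/-3 and their cleaved forms (1:1000), and β-actin (1:1000). Bands quantified by densitometry; means ± SD of three experiments in duplicate.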

SW-620 [8] = experiment: Cell cycle arrest in human SW620 cells assessed as accumulation at S phase at 2 uM after 48 hrs using propidium iodide staining by flow cytometry (reference value: 43.1 +/- 1%); format: functional
HCT-116 [9] = experiment: Decrease of cyclin A expression in human HCT116 cells after 24 hrs by immunoblotting; format: functional, cell-based
Procedure, shortened: (§5)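 HCT-116 or SW-620 cells exposed to 0–10 μM for 24 h. Cells lysed in Tris/NaCl/EDTA/1% Triton X-100 buffer with protease and phosphatase inhibitors at 4 °C, protein measured by BCA. Lysates run on 10–12.5% SDS-PAGE and immunoblotted, ECL detection. Cdk2, cyclin A and cyclin E antibodies used at 1:500; β-actin as loading control.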

SW-620 [10] = experiment: Cell cycle arrest in human SW620 cells assessed as accumulation at S phase at 0.5 uM after 48 hrs using propidium iodide staining by flow cytometry (reference value: 43.1 +/- 1%); format: functional
HCT-116 [11] = experiment: Cell cycle arrest in human HCT116 cells assessed as accumulation at G0/G1 phase at 0.1 uM after 48 hrs using propidium iodide staining by flow cytometry (reference value: 56.7 +/- 1.9%); format: functional
HCT-116 [12] = experiment: Increase of p21 expression in human HCT116 cells at 0.1 to 10 uM after 24 hrs by immunoblotting; format: functional, cell-based; procedure, shortened: as §2
SW-620 [13] = experiment: Effect on Cdk inhibitor gene expression in p53 deficient human SW620 cells at 0.5 to 10 uM after 24 hrs by immunoblotting; format: functional, cell-based
SW-620 [14] = experiment: Cell cycle arrest in human SW620 cells assessed as accumulation at G2/M phase at 10 uM after 48 hrs using propidium iodide staining by flow cytometry (reference value: 9.1 +/- 0.3%); format: functional
HCT-116 [15] = experiment: Induction of apoptosis in human HCT116 cells expressing p21 siRNA assessed as increase of expression of cleaved caspase-9 and caspase-3 at 10 uM after 24 hrs by immunoblotting; format: functional, cell-based
Procedure, shortened: (§6)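 Cells transfected with 100 nM scrambled or p21 siRNA for 4 h, then grown 24 h in complete medium and treated with 10 μM for 24 h. p21, caspase-9/-3 and cleaved forms analysed by 15% SDS-PAGE immunoblot with densitometry. Means ± SD, three experiments in triplicate.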

HCT-116 [16] = experiment: Cell cycle arrest in human HCT116 cells assessed as accumulation at G2/M phase at 10 uM after 48 hrs using propidium iodide staining by flow cytometry (reference value: 7.1 +/- 0.3%); format: functional
HCT-116 [17] = experiment: Cell cycle arrest in human HCT116 cells assessed as accumulation at G2/M phase at 0.5 uM after 48 hrs using propidium iodide staining by flow cytometry (reference value: 7.1 +/- 0.3%); format: functional
SW-620 [18] = experiment: Induction of apoptosis in human SW620 cells expressing p21 siRNA assessed as increase of expression of cleaved caspase-9 and caspase-3 at 10 uM after 24 hrs by immunoblotting; format: functional, cell-based; procedure, shortened: as §6
SW-620 [19] = experiment: Cell cycle arrest in human SW620 cells assessed as accumulation at S phase after 48 hrs using propidium iodide staining by flow cytometry; format: functional, cell-based
SW-620 [20] = experiment: Induction of apoptosis in human SW620 cells expressing p21 siRNA assessed as change in cell morphology at 10 uM after 24 hrs by phase-contrast microscopic analysis; format: functional, cell-based
Procedure, shortened: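 Cells plated at 5 × 10^4 per well and transfected with 100 nM scrambled or p21 siRNA in OPTI-MEM for 4 h. Complete RPMI medium was added and cells grown a further 24 h, then exposed to 10 μM for 24 h. Viability measured by direct count after trypan blue staining. Morphology viewed by phase-contrast at 200×. Means ± SD, three experiments in triplicate.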

HCT-116 [21] = experiment: Cell cycle arrest in human HCT116 cells assessed as accumulation at G2/M phase at 1 uM after 48 hrs using propidium iodide staining by flow cytometry (reference value: 7.1 +/- 0.3%); format: functional
SW-620 [22] = experiment: Cell cycle arrest in human SW620 cells assessed as accumulation at G2/M phase at 2 uM after 48 hrs using propidium iodide staining by flow cytometry (reference value: 9.1 +/- 0.3%); format: functional
SW-620 [23] = experiment: Induction of apoptosis in human SW620 cells assessed as increase of Bax protein expression after 24 hrs by immunoblotting; format: functional, cell-based; procedure, shortened: as §4
SW-620 [24] = experiment: Decrease of cyclin E expression in human SW620 cells after 24 hrs by immunoblotting; format: functional, cell-based; procedure, shortened: as §5
SW-620 [25] = experiment: Cell cycle arrest in human SW620 cells assessed as accumulation at S phase at 1 uM after 48 hrs using propidium iodide staining by flow cytometry (reference value: 43.1 +/- 1%); format: functional
SW-620 [26] = experiment: Induction of apoptosis in human SW620 cells at 5 uM after 48 hrs using Annexin V-FITC and propidium iodide staining by flow cytometry (reference value: 3.8 +/- 2.1%); format: functional; procedure, shortened: as §3

Compound: CC(C)c1cccc(=O)c(O)c1 [HINOKITIOL]
- Activity (SW-620 [1]): Active
- Activity (SW-620 [2]): Active
- Activity (SW-620 [3]): Active
- Activity (HCT-116 [4]): 38.8%
- Activity (HCT-116 [5]): 15.6%
- Activity (SW-620 [6]): 8.4%
- Activity (HCT-116 [7]): Active
- Activity (SW-620 [8]): 52.4%
- Activity (HCT-116 [9]): Dose-dependent effect
- Activity (SW-620 [10]): 43.3%
- Activity (HCT-116 [11]): 58.1%
- Activity (HCT-116 [12]): Active
- Activity (SW-620 [13]): inactive
- Activity (SW-620 [14]): 1.5%
- Activity (HCT-116 [15]): inactive
- Activity (HCT-116 [16]): 7.4%
- Activity (HCT-116 [17]): 8%
- Activity (SW-620 [18]): inactive
- Activity (SW-620 [19]): Dose-dependent effect
- Activity (SW-620 [20]): inactive
- Activity (HCT-116 [21]): 7.7%
- Activity (SW-620 [22]): 4.5%
- Activity (SW-620 [23]): Dose-dependent effect
- Activity (SW-620 [24]): Dose-dependent effect
- Activity (SW-620 [25]): 47.7%
- Activity (SW-620 [26]): 53.1%
